{
  "source": "ChEMBL document CHEMBL4706496",
  "about": "“Discovery of novel aminopiperidinyl amide CXCR4 modulators through virtual screening and rational drug design” (Eur J Med Chem, 2020)",
  "key": {"[1]": {"test_system": "MDA-MB-231", "assay": "Antiinvasive activity against human MDA-MB-231 cells assessed as inhibition of cell migration at 100 nM incubated for 22 hrs by H and E staining based matrigel invasion assay", "format": "functional", "in_short": "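MDA-MB-231 cells (DMEM, 10% FBS, penicillin/streptomycin) seeded on Matrigel in upper chamber with compound at 100 nM; 200 ng/mL CXCL12 in lower chamber as chemoattractant. Invaded cells at the Matrigel bottom fixed in methanol, H&E stained and counted to give percentage invasion.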"}, "[2]": {"biological_target": "C-X-C chemokine receptor type 4 (Homo sapiens) (UniProt P61073)", "sequence (P61073 whole entry)": "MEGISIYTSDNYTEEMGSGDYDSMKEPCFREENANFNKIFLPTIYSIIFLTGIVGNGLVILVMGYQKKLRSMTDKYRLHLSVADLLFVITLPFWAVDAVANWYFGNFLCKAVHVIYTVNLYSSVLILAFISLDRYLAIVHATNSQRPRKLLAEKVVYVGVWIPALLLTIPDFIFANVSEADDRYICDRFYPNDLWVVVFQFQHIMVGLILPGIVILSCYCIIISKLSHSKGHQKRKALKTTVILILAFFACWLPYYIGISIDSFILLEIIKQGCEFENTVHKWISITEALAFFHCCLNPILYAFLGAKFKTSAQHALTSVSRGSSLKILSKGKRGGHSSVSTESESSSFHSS", "assay": "Binding affinity to human CXCR4 in human MDA-MB-231 cells assessed as inhibition of CXCR4-targeted conjugate formation preincubated with compound followed by biotinylated-TN14003 addition and measured after 45 mins by competition based microscopic analysis", "format": "cell-based", "in_short": "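MDA-MB-231 cells in chamber slides preincubated with compound at 1, 10, 100 and 1000 nM. Then fixed in 4% formaldehyde, incubated with 50 nM biotinylated TN14003, and stained with streptavidin–rhodamine. Fluorescence imaged by microscopy and quantified. EC defined as the concentration blocking >50% of probe signal; IC50 obtained by curve fitting.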"}, "[3]": {"test_system": "Mus musculus", "assay": "Antiinflammatory activity in JAZ 007850 J:NU mouse assessed as decrease in carrageenan-induced paw edema treated at 10 mg/kg, ip qd starting 30 min after carrageenan challenge measured after 74 hrs"}, "[4]": {"assay": "Stability in athymic nude-Foxn1 mouse serum measured upto 120 mins by HPLC method", "format": "ADME, cell-free", "conditions": "2 h", "in_short": "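Blood from female athymic nude mice (7 weeks) taken from orbital venous sinus and spun at 13,000 rpm, 6 min, 4 °C. Supernatant mixed 4:1 with 10 mM aqueous compound solution (stock) and held at 36.6 °C. Samples at 0, 5, 15, 30, 60, 120 min passed through 10 kDa filter. Filtrate run on C18 HPLC, acetonitrile/water (0.1% TEA) 3:7, detection at 310 nm. Half-life from one-phase decay fit.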"}, "[5]": {"test_system": "Mus musculus", "assay": "Antiinflammatory activity in carrageenan-induced JAZ 007850 J:NU mouse model assessed as reduction in infiltration of CXCR-4 expressing cells at 10 mg/kg, ip qd measured after 74 hrs by immunohistochemistry assay", "format": "functional, organism-based", "in_short": "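Carrageenan paw edema tissue (male nude mice, 10 mg/kg i.p. daily, harvested 74 h) formalin-fixed, paraffin-embedded, deparaffinized. Antigen retrieval by microwaving in 10 mM sodium citrate pH 6.0. Blocked with hydrogen peroxide, avidin/biotin and horse serum. Anti-CXCR4 antibody at 1:500 overnight at 4 °C, then biotinylated secondary and avidin-biotin complex. Developed with diaminobenzidine, hematoxylin counterstain; H&E sections also examined.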"}},
  "note": "Activity calls are given as the source filed them.",
  "data": [
    {"compound": "N[C@@H](C(=O)NC1CCN(C(=O)CCn2ccc3ccncc32)CC1)c1ccccc1", "values": [
      {"measurement": "inhibition at 0.1 µM", "setting": "[1]", "result": 68.6, "unit": "%"},
      {"measurement": "EC", "setting": "[2]", "result": 100, "unit": "nM"}
    ]},
    {"compound": "NC(=O)C1CCN(Cc2ccc(NC(=O)CCc3c[nH]c4ccccc34)cc2)CC1", "values": [
      {"measurement": "inhibition", "setting": "[1]", "result": "inactive"},
      {"measurement": "EC", "setting": "[2]", "result": 1000, "unit": "nM"}
    ]},
    {"compound": "C[C@H](C(=O)N[C@@H]1CCN(Cc2ccccc2)C1)N1CCC(C(=O)Nc2cc(O)ccc2Cl)CC1", "values": [
      {"measurement": "inhibition", "setting": "[1]", "result": "inactive"},
      {"measurement": "EC", "setting": "[2]", "result": "> 1000", "unit": "nM"}
    ]},
    {"compound": "C[C@@H](NC(=O)[C@@H](N)c1ccccc1)C(=O)N1CCN(C(=O)CCn2ccc3ccncc32)CC1", "values": [
      {"measurement": "inhibition at 0.1 µM", "setting": "[1]", "result": 15.7, "unit": "%"},
      {"measurement": "EC", "setting": "[2]", "result": 100, "unit": "nM"}
    ]},
    {"compound": "O=C(NCCc1c[nH]c2ccccc12)C1CCN(C(=O)Cc2nnc(O)c3ccccc23)CC1", "values": [
      {"measurement": "inhibition", "setting": "[1]", "result": "inactive"},
      {"measurement": "EC", "setting": "[2]", "result": 1000, "unit": "nM"}
    ]},
    {"compound": "O=C(CN1CCC(n2nnc(-c3cccs3)n2)CC1)Nc1ccc(Cn2cncn2)cc1", "values": [
      {"measurement": "inhibition at 0.1 µM", "setting": "[1]", "result": 40.9, "unit": "%"},
      {"measurement": "EC", "setting": "[2]", "result": 100, "unit": "nM"}
    ]},
    {"compound": "N=C(N)NCCC[C@H](N)C(=O)NC1CCN(C(=O)CCn2ccc3ccncc32)CC1", "values": [
      {"measurement": "inhibition", "setting": "[3]", "result": "Active"},
      {"measurement": "t1/2", "setting": "[4]", "result": 1.28, "unit": "h"},
      {"measurement": "inhibition", "setting": "[5]", "result": "Active"},
      {"measurement": "inhibition at 0.1 µM", "setting": "[1]", "result": 78.5, "unit": "%"},
      {"measurement": "EC", "setting": "[2]", "result": 1, "unit": "nM"}
    ]},
    {"compound": "O=C(Nc1ccc2c(c1)OCO2)C1CCN(C(=O)NC2CCN(Cc3ccccc3)CC2)CC1", "values": [
      {"measurement": "inhibition at 0.1 µM", "setting": "[1]", "result": 9.3, "unit": "%"},
      {"measurement": "EC", "setting": "[2]", "result": 10, "unit": "nM"}
    ]}
  ]
}
